Experimental data as given in ChEMBL document CHEMBL3596140, “Bisleuconothine A Induces Autophagosome Formation by Interfering with AKT-mTOR Signaling Pathway” (J Nat Prod, 2015).
Active and inactive are the calls of the source. No cut-off for these calls is given here.

Experiments:
A549 [1] = test: Cytotoxicity against human A549 cells assessed as induction of cell death by microscopic analysis; assay type: functional, cell-based
A549 [2] = test: Downregulation of Bcl-XL protein expression in human A549 cells at 100 nM after 24 hrs by Western blot analysis; assay type: functional, cell-based
How it was run: (§1)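 Total lysates of A549 cells harvested at 0, 6, 12 and 24 h after exposure to 24 μM test agent or 100 nM vinblastine. Proteins resolved, transferred to PVDF and probed for Bcl-xL, Mcl-1, Bcl-2, Bax-1, Bid, PUMA, Bim, Bik and p53, with antibodies diluted in BlockAce and β-actin as loading reference.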

A549 [3] = test: Induction of apoptosis in human A549 cells assessed as early apoptotic cells at 100 nM after 24 hrs by FITC-annexin V/propidium iodide staining-based flow cytometric analysis relative to control; assay type: functional
How it was run: (§2)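 A549 cells (5 × 10^5 cells/dish) exposed to compound (24 μM, or 100 nM for vinblastine) for 24 h. Cells washed twice with PBS and stained with FITC–annexin V plus propidium iodide in FACS buffer with 0.3% BSA. Quadrant distribution read by flow cytometry against untreated cells.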

A549 [4] = test: Cytostatic activity against human A549 cells after 48 hrs by MTT assay; assay type: functional, cell-based
How it was run: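 A549 cells in medium with 10% FBS and 1% penicillin–streptomycin, exposed to compound for 48 h. MTT (5 mg/mL stock) added at the end of exposure, then 3 h further incubation. Formazan dissolved in DMSO and read at 550 nm (reference 700 nm) as a measure of succinate dehydrogenase activity. IC50 taken from the concentration–response curve. Microscopy used for confirmation.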

A549 [5] = test: Downregulation of Mcl-1 protein expression in human A549 cells at 100 nM after 24 hrs by Western blot analysis; assay type: functional, cell-based; how it was run: as §1
A549 [6] = test: Induction of apoptosis in human A549 cells assessed as late apoptotic cells at 100 nM after 24 hrs by FITC-annexin V/propidium iodide staining-based flow cytometric analysis relative to control; assay type: functional; how it was run: as §2
A549 [7] = test: Upregulation of p53 protein expression in human A549 cells at 100 nM after 24 hrs by Western blot analysis; assay type: functional, cell-based; how it was run: as §1
A549 [8] = test: Downregulation of BimEL protein expression in human A549 cells at 100 nM after 24 hrs by Western blot analysis; assay type: functional, cell-based; how it was run: as §1
A549 [9] = test: Induction of autophagy in human A549 cells assessed as increase in conversion of LC3-1 to LC3-2 at 5 uM after 6 hrs by Western blot analysis; assay type: functional, cell-based
How it was run: (§3)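 A549 cells kept in serum-free medium for 1 h, then exposed to 6 μM compound or 5 μM everolimus, with or without bafilomycin A1 (400 nM), for 6 h. LC3 and p62 levels in lysates assessed by Western blot to follow autophagic flux.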

[10] = target: Serine/threonine-protein kinase mTOR (Homo sapiens) (UniProt P42345); test: Inhibition of mTOR phosphorylation at ser2448 in human A549 cells at 5 uM after 3 to 24 hrs by Western blot analysis; assay type: cell-based
How it was run: (§4)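 A549 total lysates harvested 3, 6, 12 or 24 h after exposure to 6 μM compound or 5 μM everolimus. Western blot on PVDF with antibodies to phospho-mTOR Ser2448, phospho-AKT Thr308 and Ser473, phospho-p70S6K Thr389, phospho-PDK1 Ser241 and PRAS40 Thr246, alongside total proteins and β-actin.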

[11] = target: Serine/threonine-protein kinase mTOR (Homo sapiens) (UniProt P42345); test: Inhibition of mTOR in human A549 cells assessed as downregulation of p70S6K phosphorylation at thr389 at 5 uM after 3 to 24 hrs by Western blot analysis; assay type: cell-based; how it was run: as §4
A549 [12] = test: Inhibition of AKT in human A549 cells assessed as downregulation of PRAS40 phosphorylation at thr246 at 5 uM after 3 to 12 hrs by Western blot analysis; assay type: cell-based; how it was run: as §4
A549 [13] = test: Induction of autophagic punctation in human A549 cells assessed as increase of puncta with LC3 at 5 uM after 6 hrs by immunofluorescence staining-based microscopic analysis relative to control; assay type: functional, cell-based
How it was run: (§5)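 A549 cells on chamber slides placed in serum-free medium for 1 h, then exposed for 6 h to 6 μM compound, 5 μM everolimus or 400 nM bafilomycin A1. Fixed in ice-cold methanol for 15 min at −20 °C and blocked. Stained for LC3B, LAMP2 and p62 with Alexa Fluor 488/546/647 secondaries, mounted with DAPI, and puncta assessed by fluorescence microscopy.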

A549 [14] = test: Induction of autophagic punctation in human A549 cells assessed as increase of puncta with p62 at 5 uM after 6 hrs by immunofluorescence staining-based microscopic analysis relative to control; assay type: functional, cell-based; how it was run: as §5
A549 [15] = test: Prevention of autophagosome degradation in human A549 cells assessed as upregulation of p62 expression at 5 uM after 6 hrs by Western blot analysis; assay type: functional, cell-based; how it was run: as §3

SMILES	Activity (A549 [1])	Activity (A549 [2])	Activity (A549 [3]) [%]	Activity (A549 [4])	Activity (A549 [5])	Activity (A549 [6]) [%]	Activity (A549 [7])	Activity (A549 [8])	Activity (A549 [9])	inhibition [10]	inhibition [11]	inhibition (A549 [12])	Activity (A549 [13])	Activity (A549 [14])	Activity (A549 [15])
CC[C@]1(O)C[C@@H]2CN(CCc3c([nH]c4ccccc34)[C@@](C(=O)OC)(c3cc4c(cc3OC)N(C)[C@H]3[C@@](O)(C(=O)OC)[C@H](OC(C)=O)[C@]5(CC)C=CCN6CC[C@]43[C@@H]65)C2)C1 [VINBLASTINE]	Active	Active	30	Dose-dependent effect	Active	30	Active	Active	–	–	–	–	–	–	–
CO[C@H]1C[C@@H]2CC[C@@H](C)[C@@](O)(O2)C(=O)C(=O)N2CCCC[C@H]2C(=O)O[C@H]([C@H](C)C[C@@H]2CC[C@@H](OCCO)[C@H](OC)C2)CC(=O)[C@H](C)/C=C(\C)[C@@H](O)[C@@H](OC)C(=O)[C@H](C)C[C@H](C)/C=C/C=C/C=C/1C	–	–	–	–	–	–	–	–	Active	Active	Active	inactive	inactive	inactive	inactive
